The source made the active and inactive calls.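 The calls were made as follows, unless noted: active = viability at or below 30% in both replicate assays; inconclusive = viability at or below 30% in just one of the two assays; inactive = the rest.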
How the values were obtained:
[1] = reducers of endogenous Her2 protein level, primary screen, SKBR3 breast tumor cells, AlphaScreen, ATP viability (AID 461;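 active = Her2 level under about 52% in both replicate screens, with viability over 70% of control, limit read from the data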;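 as to Her2 level: lower value means less Her2 protein in the cells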;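 as to viability: percent of carrier control wells set as 100% viability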); conditions: 18-24 h, measured here: SKBR3 viability, ATP luminescence, at 10 µM
[2] = target: Receptor tyrosine-protein kinase erbB-2 (Homo sapiens) (UniProt P04626); assay: as above; conditions: 18-24 h, at 10 µM, stronger effect = lower value
[3] = SK-BR-3 cell growth inhibitors, pilot screen, 24 h, human (AID 572;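 active = viability at or below 10% of carrier control in both of two separate runs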;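 also: compound exposure lasted between 18 and 24 h rather than exactly 24 h; 100% = carrier-treated control wells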); conditions: SK-BR-3 viability, CellTiter-Glo luminescence, at 10 µM, stronger effect = lower value
[4] = HUVEC growth inhibition – cell-based, human, primary screen (AID 575); conditions: HUVEC proliferation, CellTiter-Glo luminescence, 72 h; at 10 µM; stronger effect = lower value;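 also: 100% = median of untreated cell wells with 0.1% DMSO on each plate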
Procedure, shortened: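 Timing: 72 h treatment at 37 °C; material: HUVEC primary cells; technique: CellTiter-Glo luminescence measuring cellular ATP; controls: vehicle and MePR control wells; measure: percent of median DMSO-control luminescence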

[5] = growth inhibitors of H69AR lung tumor, primary screen, human, duplicate replicates (AID 580;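 active = viability at or under a set limit in both replicates, limit being median viability minus 3 SD, cut at about 48% in these data, passing the limit was not always enough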;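 also: 100% = mean luminescence of untreated wells and 0% = no signal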); conditions: H69AR lung tumor cells viability, ATP luminescence, 72 h; at 10 µM; stronger effect = lower value
[6] = reversal of MRP1-mediated doxorubicin resistance, pilot screen, H69AR cells, doxorubicin co-treatment (AID 601;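 active = viability loss from added drug above about 55%, and viability with drug at most 40%, in both replicates, limit read from the data, passing the limit was not always enough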); conditions: CellTiter-Glo, 72 h, at 10 µM; for differential viability (reversal): stronger effect = higher value
[7] = 384-well plate pilot, post-Golgi transport modulator project, inhibition of yeast transport mutant growth (AID 636; in the data active = inhibition above about 31%); conditions: absorbance 615 nm, about 18 h, stronger effect = higher value
[8] = growth suppression of yeast trafficking mutant, preliminary HTS, modulators of trafficking downstream of Golgi apparatus project, 1536-format plate, OD 615 nm (AID 637; in the data active = inhibition above about 30%); conditions: yeast transport mutant growth, absorbance 615 nm, 18 h; stronger effect = higher value
[9] = H69AR cells + 2 uM doxorubicin, measured here: viability with 2 uM doxorubicin, stronger effect = lower value
[10] = H69AR cells, compound alone cytotoxicity

Chain of Receptor tyrosine-protein kinase erbB-2 (Homo sapiens) (P04626 whole entry, looked up): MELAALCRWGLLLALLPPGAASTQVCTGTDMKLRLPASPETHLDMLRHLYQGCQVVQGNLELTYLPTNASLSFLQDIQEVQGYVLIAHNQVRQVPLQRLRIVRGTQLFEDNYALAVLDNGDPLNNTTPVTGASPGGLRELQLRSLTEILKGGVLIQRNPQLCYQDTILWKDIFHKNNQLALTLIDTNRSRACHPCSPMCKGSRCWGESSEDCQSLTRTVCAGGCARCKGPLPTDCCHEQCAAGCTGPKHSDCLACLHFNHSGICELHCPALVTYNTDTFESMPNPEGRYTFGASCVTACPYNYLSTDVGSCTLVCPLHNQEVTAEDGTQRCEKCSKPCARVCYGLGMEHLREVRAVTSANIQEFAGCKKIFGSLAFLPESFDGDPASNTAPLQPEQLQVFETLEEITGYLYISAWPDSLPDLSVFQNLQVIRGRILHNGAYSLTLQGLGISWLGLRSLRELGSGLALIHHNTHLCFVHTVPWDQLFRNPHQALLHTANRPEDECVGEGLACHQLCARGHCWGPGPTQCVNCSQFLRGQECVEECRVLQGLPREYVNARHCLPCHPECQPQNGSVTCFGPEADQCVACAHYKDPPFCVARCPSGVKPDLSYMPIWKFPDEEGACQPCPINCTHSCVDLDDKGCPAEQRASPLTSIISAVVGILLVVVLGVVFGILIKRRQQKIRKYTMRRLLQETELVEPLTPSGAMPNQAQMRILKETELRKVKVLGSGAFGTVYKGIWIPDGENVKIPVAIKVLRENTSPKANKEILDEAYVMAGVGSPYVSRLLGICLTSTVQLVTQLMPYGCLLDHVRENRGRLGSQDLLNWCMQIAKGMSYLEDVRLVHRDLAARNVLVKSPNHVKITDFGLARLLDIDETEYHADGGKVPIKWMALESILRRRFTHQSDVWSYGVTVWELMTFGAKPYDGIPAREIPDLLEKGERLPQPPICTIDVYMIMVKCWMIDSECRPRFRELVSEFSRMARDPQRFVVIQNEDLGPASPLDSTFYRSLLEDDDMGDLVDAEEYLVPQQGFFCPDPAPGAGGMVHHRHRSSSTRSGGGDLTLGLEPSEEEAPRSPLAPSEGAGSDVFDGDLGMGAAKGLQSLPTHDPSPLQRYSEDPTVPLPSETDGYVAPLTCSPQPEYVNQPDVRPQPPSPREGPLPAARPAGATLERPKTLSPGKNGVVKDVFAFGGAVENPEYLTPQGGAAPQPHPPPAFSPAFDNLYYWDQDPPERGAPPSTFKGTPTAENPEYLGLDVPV

Row | Compound | viability [1] [%] | Her2 level [2] | viability [3] | viability [4] | viability [5] | differential viability (reversal) ([6]; H69AR cells + 2 uM doxorubicin) | viability [6, 9] [%] | viability [6, 10] [%] | inhibition [7] | inhibition [8]
1 | CCCN(Cc1cc2ccc(C)cc2[nH]c1=O)C(=O)c1cccnc1 | 87 | 93% (inactive) | 87% (inactive) | 89.3% (inactive) | 87.4% (inactive) | -2.29% (inactive) | 89.7 | 87.4 | 0% (inactive) | -3.28% (inactive)
2 | Cc1ccc(Nc2nc(N)nc(CN3CCCCCC3)n2)cc1 | 79.5 | 73.5% (inactive) | 79.5% (inactive) | 65.7% (inactive) | 78.4% (inactive) | -10.4% (inactive) | 88.8 | 78.4 | -1.69% (inactive) | 2.83% (inactive)
3 | COc1cc(OC)c(C2C(C#N)=C(N)OC3=C2C(=O)CC(C)(C)C3)cc1OC (stereo not given) | 85.5 | 106% (inactive) | 85.5% (inactive) | 61.9% (inactive) | 83.2% (inactive) | -1.53% (inactive) | 84.7 | 83.2 | 0.91% (inactive) | -9.02% (inactive)
4 | C/C(N)=C(/C#N)C(=O)CSc1nnc(Nc2c(C)cccc2C)s1 | 108 | 79.5% (inactive) | 108% (inactive) | 93.7% (inactive) | 103% (inactive) | 28.5% (inactive) | 74.6 | 103 | -2.84% (inactive) | 3.02% (inactive)
5 | NC1=NC(c2ccc(Br)cc2)n2c(nc3ccccc32)N1 (stereo not given) | 90 | 82% (inactive) | 90% (inactive) | 75.5% (inactive) | 81.4% (inactive) | 4.81% (inactive) | 76.6 | 81.4 | -5.13% (inactive) | -6% (inactive)
6 | CN1CCN(CC(=O)Nc2ccc(Cl)cc2Cl)CC1 | 85.5 | 95% (inactive) | 85.5% (inactive) | 91.6% (inactive) | 93.8% (inactive) | 3.29% (inactive) | 90.5 | 93.8 | -3.29% (inactive) | 2.74% (inactive)
7 | CCOC(=O)c1sc2ncn(/N=C/N(C)C)c(=O)c2c1C | 98 | 97.5% (inactive) | 98% (inactive) | 114% (inactive) | 100% (inactive) | 5.85% (inactive) | 94.1 | 100 | -6.13% (inactive) | 4.68% (inactive)
8 | O=C1CC(c2ccco2)=Nc2ccccc2N1 | 95 | 118% (inactive) | 95% (inactive) | 94.9% (inactive) | 109% (inactive) | 16.7% (inactive) | 92.5 | 109 | -0.13% (inactive) | -3.06% (inactive)
9 | O=C1c2ccccc2C(=O)N1C/C=C/c1ccccc1 | 81 | 75% (inactive) | 81% (inactive) | 78.2% (inactive) | 96.7% (inactive) | 7.29% (inactive) | 89.5 | 96.7 | -3.47% (inactive) | -1.29% (inactive)
10 | CCOC(=O)C(NC(=O)c1ccccc1)(Nc1cc(C)on1)C(F)(F)F (stereo not given) | 106 | 90.5% (inactive) | 106% (inactive) | 101% (inactive) | 97.7% (inactive) | 11.1% (inactive) | 86.6 | 97.7 | -0.93% (inactive) | -1.61% (inactive)
11 | O=C(Cn1nnc2ccccc2c1=O)NC1CCCc2ccccc21 (stereo not given) | 77 | 97.5% (inactive) | 77% (inactive) | 101% (inactive) | 103% (inactive) | 7.25% (inactive) | 95.4 | 103 | -2.67% (inactive) | 4.68% (inactive)
12 | O=C1C(c2ccncc2)=C(O)c2ccccc21 | 100 | 87% (inactive) | 100% (inactive) | 73.6% (inactive) | 82.2% (inactive) | -3.63% (inactive) | 85.9 | 82.2 | -1.05% (inactive) | 12.7% (inactive)
13 | O=C(O)C1CC(=O)N(c2ccc(OCc3ccccc3Cl)cc2)C1 (stereo not given) | 83 | 92.5% (inactive) | 83% (inactive) | 95.9% (inactive) | 90% (inactive) | 8.43% (inactive) | 81.6 | 90 | 0% (inactive) | 17.8% (inactive)
14 | CCN1C(=O)OC2(CCCCC2)C1(C)O (stereo not given) | 107 | 93.5% (inactive) | 107% (inactive) | 101% (inactive) | 105% (inactive) | 11.4% (inactive) | 94.1 | 105 | 0.13% (inactive) | -7.27% (inactive)
